In the assay the target is wild type rat secretin receptor (Rattus norvegicus, UniProt P23811). The experiment in a line: cAMP responses in secretin receptor-bearing CHO-SecR cells. Format: cell-based. The settings on record: for agonist (biological) activity at the secretin receptor, in words: cAMP responses in CHO-SecR cells, relative to maximal response to secretin. In a few lines:
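CHO cells stably expressing wild-type rat secretin receptor, grown 48 h at ~8,000 cells/well, washed twice in PBS, then stimulated 30 min at 37 °C with increasing test-compound concentrations in Krebs-Ringers/HEPES pH 7.4 with 0.2% BSA, 0.1% bacitracin and 1 mM IBMX. Lysis in 6% ice-cold perchloric acid, neutralised to pH 6, cAMP by LANCE. Normalised to maximal secretin response; three experiments in duplicate.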

This is an account of results in paper PMC2872052 (Peptides, 2010).

The structures appear in SMILES notation. Where a SMILES comes first, the peptide text is derived from it. [ ]: non-standard residue; d: D form.

Sequence of wild type rat secretin receptor (P23811 26-449): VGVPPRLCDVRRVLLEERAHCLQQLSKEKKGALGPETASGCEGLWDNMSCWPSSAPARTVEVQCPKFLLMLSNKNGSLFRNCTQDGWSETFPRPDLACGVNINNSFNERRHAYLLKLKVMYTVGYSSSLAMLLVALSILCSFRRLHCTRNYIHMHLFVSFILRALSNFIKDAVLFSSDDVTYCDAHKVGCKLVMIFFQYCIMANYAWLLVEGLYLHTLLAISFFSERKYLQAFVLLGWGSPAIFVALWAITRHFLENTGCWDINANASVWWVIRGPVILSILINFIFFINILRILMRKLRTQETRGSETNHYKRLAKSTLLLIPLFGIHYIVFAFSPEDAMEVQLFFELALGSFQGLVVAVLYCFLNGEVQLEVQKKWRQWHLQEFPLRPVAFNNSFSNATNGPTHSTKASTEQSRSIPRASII

For `C[C@@H]1NC(=O)[C@H](C)NC(=O)[C@@H](C)NC(=O)[C@H](C)NC(=O)[C@H](CC(=O)O)NC(=O)[C@H](Cc2c[nH]c3ccccc23)NC1=O` [c[AAWDAa]] (cyclo(AAWDA[dA])), a half-maximal effect (EC50) was put at 23 ± 5.3 µM and the “agonist (biological) activity at the secretin receptor, in words” value is given as “full agonist activity”.

`C[C@@H]1NC(=O)[C@H](C)NC(=O)[C@H](CC(=O)O)NC(=O)[C@H](Cc2c[nH]c3ccccc23)NC(=O)[C@H](C)NC(=O)[C@@H](C)NC1=O` [c[AWDAAa]] (cyclo(AA[dA]AWD)): the concentration for a half-maximal effect (EC50) (commonly the concentration that produces a half-maximal response) stood at 21 ± 4.2 µM and the “agonist (biological) activity at the secretin receptor, in words” value is “full agonist activity”.

For the compound `O=C(O)C[C@@H]1NC(=O)[C@H](Cc2c[nH]c3ccccc23)NC(=O)[C@H](CC(=O)O)NC(=O)[C@H](Cc2c[nH]c3ccccc23)NC(=O)[C@@H](CC(=O)O)NC(=O)[C@H](Cc2c[nH]c3ccccc23)NC1=O` [c[WDWDWd]] (cyclo(DWDW[dD]W)), the EC50 was found to be 11.7 ± 3 µM.
